Tests used:
[1] = test system: Hamster; experiment: Activity measured as 4-aminoazobenzene (AAB) transacetylation rate with partially purified hamster hepatic enzyme; assay type: ADME; conditions: cricetinae, in vitro
Procedure, shortened: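 Hamster liver (male golden Syrian) 105000g supernatant, ammonium sulfate-fractionated (two- to three-fold), in 0.05 M sodium pyrophosphate pH 7, 1 mM DTT with KCl. 2-min 37 °C equilibration, then hydroxamic acid plus AAB added. Final: 1.0 mM donor, 0.15 mM AAB, 1.0 mg/mL protein, 2.0 min (exceptions: 0.5–0.6 mM donor, 3.5 min). TCA/EtOH stop, A497. Mean ± SE, N = 15–30.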

[2] = Apparent inactivation rate constant was evaluated
Procedure, shortened: (§1)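 Partially purified hamster hepatic AHAT was preincubated at 37 °C in pyrophosphate buffer pH 7, 1 mM DTT, KCl, with five inactivator concentrations (0.005–1.0 mM final) for five preincubation periods (1–15 min). Remaining AAB transacetylation activity was then assayed. kobsd came from semilog plots of percent remaining activity vs. time. k_i and K_D came from double-reciprocal plots of kobsd vs. concentration. Three experiments, each in triplicate.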

[3] = Apparent dissociation (binding) rate constant was evaluated; assay type: ADME; procedure, shortened: as §1
[4] = test system: Cricetinae gen. sp.; experiment: Percent protection from inactivation of AHAT was determined using guanosine phosphate; assay type: functional, Cricetulus griseus; parameters: concentration or dose not given beside the values
Procedure, shortened: (§2)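 Run as in the inactivation kinetics: hamster hepatic AHAT was preincubated at 37 °C with a saturating inactivator concentration for 2–20 min (to maximal inactivation). Nucleophile was present at 10 mM (L-cysteine, L-methionine, glutathione, guanosine phosphate) or tRNA at 1 mg/mL. Remaining AAB transacetylation activity was then measured. Protection = percent remaining activity with minus without nucleophile. Mean ± SE of three experiments.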

[5] = test system: Cricetinae gen. sp.; experiment: Percent protection from inactivation of AHAT was determined using t-RNA; assay type: functional, Cricetulus griseus; parameters: concentration or dose not given beside the values; procedure, shortened: as §2
[6] = test system: Cricetinae gen. sp.; experiment: Percent protection from inactivation of AHAT was determined using L-cysteine; assay type: functional, Cricetulus griseus; parameters: concentration or dose not given beside the values; procedure, shortened: as §2
[7] = test system: Cricetinae gen. sp.; experiment: Percent protection from inactivation of AHAT was determined using L-methionine; assay type: functional, Cricetulus griseus; parameters: concentration or dose not given beside the values; procedure, shortened: as §2
[8] = test system: Cricetinae gen. sp.; experiment: Percent protection from inactivation of AHAT was determined using glutathione; assay type: functional, Cricetulus griseus; parameters: concentration or dose not given beside the values; procedure, shortened: as §2
[9] = Ratio of apparent inactivation rate constant to apparent dissociation (binding) rate constant was determined
[10] = test system: N-arylhydroxamic acid N,O-acyltransferase (Mesocricetus auratus); experiment: Percent protection from inactivation of AHAT was determined using t-RNA
[11] = test system: N-arylhydroxamic acid N,O-acyltransferase (Mesocricetus auratus); experiment: Percent protection from inactivation of AHAT was determined using L-cysteine
[12] = test system: N-arylhydroxamic acid N,O-acyltransferase (Mesocricetus auratus); experiment: Percent protection from inactivation of AHAT was determined using glutathione
[13] = test system: N-arylhydroxamic acid N,O-acyltransferase (Mesocricetus auratus); experiment: Percent protection from inactivation of AHAT was determined using L-methionine
[14] = test system: N-arylhydroxamic acid N,O-acyltransferase (Mesocricetus auratus); experiment: Percent protection from inactivation of AHAT was determined using guanosine phosphate

With `COc1ccc2c(c1)Cc1cc(N(O)C(C)=O)ccc1-2` as the compound, how does the Rate [1] read?
Its Rate is 10.9 nmol/mg/min.

What about the kinact [2] of the same compound?
The kinact was 3.73 min⁻¹.

And the Kd [3]?
The Kd was 35.1 µM.

And the Protection [4]?
The Protection was 54.9%.

What about the Protection [5] of the same compound?
Its Protection is 32.2%.

What about the Protection [6] of the same compound?
Its Protection is 47.6%.

And the Protection [7]?
The Protection was 28.3%.

What about the Protection [8] of the same compound?
The Protection was 46.1%.

And the kinact/KI [9]?
The kinact/KI was 1770 M⁻¹ s⁻¹.

With `CC(=O)N(O)c1ccc2c(c1)Cc1cc(I)ccc1-2` as the compound, how does the Rate [1] read?
Its Rate is 5.3 nmol/mg/min.

What about the kinact [2] of the same compound?
The kinact was 0.07 min⁻¹.

And the Kd [3]?
The Kd was 0.4 µM.

And the kinact/KI [9]?
Its kinact/KI is 2900 M⁻¹ s⁻¹.

With `CC(=O)N(O)c1ccc2c(c1)Cc1cc(F)ccc1-2` as the compound, how does the Rate [1] read?
The Rate was 26.8 nmol/mg/min.

What about the kinact [2] of the same compound?
Its kinact is 2.59 min⁻¹.

And the Kd [3]?
Its Kd is 129 µM.

And the Protection [4]?
The Protection was 58.4%.

And the Protection [5]?
Its Protection is 17.6%.

And the Protection [6]?
The Protection was 54.5%.

And the Protection [7]?
Its Protection is 38.2%.

What about the Protection [8] of the same compound?
The Protection was 55.2%.

What about the kinact/KI [9] of the same compound?
Its kinact/KI is 334 M⁻¹ s⁻¹.

For `CC(=O)N(O)c1ccc2c(c1)Cc1cc(Br)ccc1-2`, which Rate [1] is on record?
Its Rate is 20.5 nmol/mg/min.

And the kinact [2]?
The kinact was 0.22 min⁻¹.

And the Kd [3]?
Its Kd is 5.9 µM.

And the Protection [4]?
Its Protection is 26.9%.

And the Protection [5]?
Its Protection is 0%.

What about the Protection [6] of the same compound?
The Protection was 31.1%.

What about the Protection [7] of the same compound?
The Protection was 6.6%.

And the Protection [8]?
Its Protection is 34.7%.

And the kinact/KI [9]?
The kinact/KI was 620 M⁻¹ s⁻¹.

Which results are given for `CC(=O)c1ccc2c(c1)Cc1cc(N(O)C(C)=O)ccc1-2`?
Rate [1]: 13.7 nmol/mg/min; kinact [2]: 0.25 min⁻¹; Kd [3]: 0.4 µM; Protection [4]: 1.4%; Protection [5]: 8.3%; Protection [6]: 32.4%; Protection [7]: 0.3%; Protection [8]: 26.3%; kinact/KI [9]: 10400 M⁻¹ s⁻¹

Which results are given for `CC(=O)N(O)c1ccc2c(c1)Cc1cc(Cl)ccc1-2`?
Rate [1]: 20.1 nmol/mg/min; kinact [2]: 0.76 min⁻¹; Kd [3]: 48.8 µM; kinact/KI [9]: 258 M⁻¹ s⁻¹

Which Rate [1] does the source give for `CCOc1ccc2c(c1)Cc1cc(N(O)C(C)=O)ccc1-2` here?
Its Rate is 9.6 nmol/mg/min.

What about the kinact [2] of the same compound?
The kinact was 0.67 min⁻¹.

And the Kd [3]?
Its Kd is 3.8 µM.

And the kinact/KI [9]?
The kinact/KI was 2940 M⁻¹ s⁻¹.

And the Protection [10]?
Its Protection is 19.2%.

What about the Protection [11] of the same compound?
The Protection was 34.2%.

What about the Protection [12] of the same compound?
Its Protection is 39.4%.

What about the Protection [13] of the same compound?
Its Protection is 43.3%.

What about the Protection [14] of the same compound?
The Protection was 21.3%.

With `CC(=O)N(O)c1ccc2c(c1)Cc1ccccc1-2` as the compound, how does the Rate [1] read?
The Rate was 20.9 nmol/mg/min.

What about the kinact [2] of the same compound?
The kinact was 1.95 min⁻¹.

And the Kd [3]?
The Kd was 88.8 µM.

What about the Protection [4] of the same compound?
The Protection was 34.9%.

And the Protection [5]?
The Protection was 1.9%.

What about the Protection [6] of the same compound?
The Protection was 39.1%.

And the Protection [7]?
The Protection was 23.1%.

And the Protection [8]?
The Protection was 15.7%.

What about the kinact/KI [9] of the same compound?
Its kinact/KI is 360 M⁻¹ s⁻¹.

Which Rate [1] does the source give for `CCCCOc1ccc2c(c1)Cc1cc(N(O)C(C)=O)ccc1-2` here?
Its Rate is 4.6 nmol/mg/min.

And the kinact [2]?
Its kinact is 0.58 min⁻¹.

What about the Kd [3] of the same compound?
Its Kd is 5.7 µM.

And the Protection [4]?
The Protection was 18.9%.

And the Protection [5]?
Its Protection is 18%.

And the Protection [6]?
The Protection was 9.3%.

What about the Protection [7] of the same compound?
The Protection was 8.1%.

What about the Protection [8] of the same compound?
Its Protection is 6%.

And the kinact/KI [9]?
The kinact/KI was 1690 M⁻¹ s⁻¹.

For `CC(=O)N(O)c1ccc2c(c1)Cc1cc(C#N)ccc1-2`, which Rate [1] is on record?
The Rate was 16.5 nmol/mg/min.

And the kinact [2]?
Its kinact is 0.09 min⁻¹.

And the Kd [3]?
The Kd was 40 µM.

What about the Protection [4] of the same compound?
The Protection was 5.9%.

What about the Protection [5] of the same compound?
The Protection was 2.9%.

And the Protection [6]?
Its Protection is 35.9%.

What about the Protection [7] of the same compound?
Its Protection is 8%.

What about the Protection [8] of the same compound?
Its Protection is 30.5%.

And the kinact/KI [9]?
The kinact/KI was 37.5 M⁻¹ s⁻¹.

Source: ChEMBL document CHEMBL1123063, “Mechanism-based inactivation of N-arylhydroxamic acid N,O-acyltransferase by 7-substituted-N-hydroxy-2-acetamidofluorenes” (J Med Chem, 1985)
